The record followed here is ChEMBL document CHEMBL1132448, “Enantiospecific synthesis of 3-fluoromethyl-, 3-hydroxymethyl-, and 3-chloromethyl-1,2,3,4-tetrahydroisoquinolines as selective inhibitors of phenylethanolamine N-methyltransferase versus the alpha(2)-adrenoceptor” (J Med Chem, 1999).

Assay [1] is described as follows: Ratio of binding affinity of PNMT to alpha-2 receptors.
Assay [2] concerns the target T1, Adrenergic receptor alpha-2 (Rattus norvegicus, UniProt P22086+P19328+P22909).
T1 sequence (P22086 whole entry): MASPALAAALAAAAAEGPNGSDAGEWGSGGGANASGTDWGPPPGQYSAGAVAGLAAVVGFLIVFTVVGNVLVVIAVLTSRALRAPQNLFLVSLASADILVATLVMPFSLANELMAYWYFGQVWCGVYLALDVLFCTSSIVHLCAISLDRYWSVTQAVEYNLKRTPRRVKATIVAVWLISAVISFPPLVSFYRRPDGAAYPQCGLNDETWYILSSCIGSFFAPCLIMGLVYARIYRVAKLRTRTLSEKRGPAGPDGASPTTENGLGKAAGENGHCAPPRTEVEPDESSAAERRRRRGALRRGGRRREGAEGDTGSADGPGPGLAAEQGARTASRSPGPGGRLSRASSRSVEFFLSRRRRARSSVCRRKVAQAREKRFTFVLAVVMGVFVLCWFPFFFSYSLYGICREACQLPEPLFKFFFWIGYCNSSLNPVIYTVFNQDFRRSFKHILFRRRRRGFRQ
T1 sequence (P19328 whole entry): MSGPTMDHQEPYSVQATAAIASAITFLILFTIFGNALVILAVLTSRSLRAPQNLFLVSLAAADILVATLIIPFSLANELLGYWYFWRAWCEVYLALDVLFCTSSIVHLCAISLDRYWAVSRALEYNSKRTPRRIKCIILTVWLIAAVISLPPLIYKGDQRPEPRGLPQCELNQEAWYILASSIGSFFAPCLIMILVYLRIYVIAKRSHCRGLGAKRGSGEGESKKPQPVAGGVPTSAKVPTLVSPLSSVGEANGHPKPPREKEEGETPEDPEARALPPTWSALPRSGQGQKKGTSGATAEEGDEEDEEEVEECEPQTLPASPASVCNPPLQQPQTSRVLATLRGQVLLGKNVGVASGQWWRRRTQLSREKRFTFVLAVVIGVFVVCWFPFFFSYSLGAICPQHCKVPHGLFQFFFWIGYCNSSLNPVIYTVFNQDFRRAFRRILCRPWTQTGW
T1 sequence (P22909 whole entry): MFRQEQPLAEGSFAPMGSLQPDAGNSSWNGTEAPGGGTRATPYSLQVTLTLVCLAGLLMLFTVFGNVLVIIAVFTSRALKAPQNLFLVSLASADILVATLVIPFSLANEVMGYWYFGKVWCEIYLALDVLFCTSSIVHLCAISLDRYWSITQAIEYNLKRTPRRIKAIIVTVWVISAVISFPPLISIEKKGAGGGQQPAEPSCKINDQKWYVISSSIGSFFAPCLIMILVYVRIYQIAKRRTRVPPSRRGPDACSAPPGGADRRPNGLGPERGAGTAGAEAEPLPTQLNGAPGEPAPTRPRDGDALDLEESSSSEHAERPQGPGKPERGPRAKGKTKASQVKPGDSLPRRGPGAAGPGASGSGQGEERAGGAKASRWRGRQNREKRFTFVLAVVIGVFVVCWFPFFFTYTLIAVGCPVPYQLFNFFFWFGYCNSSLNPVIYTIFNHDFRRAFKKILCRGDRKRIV
Kind of assay: In vitro inhibition of [3H]clonidine binding at the alpha-2 adrenergic receptor. The class given is protein assay. The method in brief: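 Membranes from male Sprague-Dawley rat cortex, homogenized and washed in 50 mM Tris/HCl pH 7.7. Incubated with [3H]clonidine (final 2.0 nM) and various inhibitor concentrations, 1 mL final volume, 25 °C for 30 min. Terminated by vacuum filtration on GF/B filters and counted. Nonspecific binding defined with 2 µM phentolamine. IC50 by log-probit analysis; Ki = IC50/(1 + [clonidine]/KD).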

The target in assay [3] is T2, Phenylethanolamine N-methyltransferase (Bos taurus, UniProt P10938).
T2 sequence (P10938 whole entry): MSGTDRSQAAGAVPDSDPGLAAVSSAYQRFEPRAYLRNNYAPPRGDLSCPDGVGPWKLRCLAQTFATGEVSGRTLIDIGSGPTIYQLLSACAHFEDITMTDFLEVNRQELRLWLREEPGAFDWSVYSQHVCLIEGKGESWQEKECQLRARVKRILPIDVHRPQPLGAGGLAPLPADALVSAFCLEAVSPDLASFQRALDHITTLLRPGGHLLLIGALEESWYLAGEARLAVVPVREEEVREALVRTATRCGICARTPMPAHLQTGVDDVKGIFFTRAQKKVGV
The assay is described as follows: In vitro inhibition of PNMT (Phenylethanolamine N-Methyltransferase).

Turning to `NS(=O)(=O)c1ccc2c(c1)CNC(CO)C2` (centres undefined), the Selectivity in assay [1] stood at 4100.

Consider `C[C@H]1Cc2ccc([N+](=O)[O-])cc2CN1`, for which the Selectivity in assay [1] worked out at 41. In addition, the values for the Ki in assay [2] and in assay [3] were 53000 nM and 1300 nM, respectively.

Consider `OC[C@@H]1Cc2ccccc2CN1`, for which the Selectivity in assay [1] was found to be 1.1.

`O=[N+]([O-])c1ccc2c(c1)CN[C@@H](CCl)C2`: the Selectivity in assay [1] was 210. The Ki in assay [2] is 100000 nM; in assay [3] it was 470 nM.

Consider `C[C@@H]1Cc2ccc([N+](=O)[O-])cc2CN1`, for which the Selectivity in assay [1] came to 76. The Ki in assay [2] was 19000 nM; in assay [3], 250 nM.

For the compound `Clc1ccc2c(c1Cl)CNCC2`, the Selectivity in assay [1] was 0.095.

On to `NS(=O)(=O)c1ccc2c(c1)CNC(CF)C2` (centres undefined), for which the Selectivity in assay [1] amounted to 1000.

Regarding `FC[C@H]1Cc2ccccc2CN1`, the Selectivity in assay [1] was determined as 4.2. Also, the Ki in assay [2] amounted to 2900 nM; in assay [3] it was 690 nM.

Consider `ClC[C@@H]1Cc2ccccc2CN1`, for which the Selectivity in assay [1] is 0.55. The Ki in assay [2] turned out to be 6600 nM; in assay [3], 12000 nM.

`N#Cc1ccc2c(c1)CN[C@@H](CF)C2`: in assay [1], the Selectivity was 370. Also, the Ki was determined as 360000 nM in assay [2] and 970 nM in assay [3].

In the case of `O=[N+]([O-])c1ccc2c(c1)CN[C@@H](CF)C2`, in assay [1], the Selectivity is 90. The inhibition constant (Ki) in assay [2] stood at 47000 nM; in assay [3], 520 nM.

Consider `OCC1Cc2ccccc2CN1` (centres undefined), for which, in assay [1], the Selectivity amounted to 6.

For `C[C@H]1Cc2ccccc2CN1`, the Selectivity in assay [1] stood at 0.15. Moreover, the inhibition constant Ki in assay [2] is 5700 nM; in assay [3] it was 38000 nM.

Turning to `O=[N+]([O-])c1ccc2c(c1)CN[C@H](CCl)C2`, in assay [1], the Selectivity was determined as 410. For the same compound, the inhibitory constant (Ki) came to 270000 nM in assay [2] and 660 nM in assay [3].

As to `FC[C@H]1Cc2ccc(Br)cc2CN1`, in assay [1], the Selectivity was 6.1. The Ki in assay [2] came to 3100 nM; in assay [3], 510 nM.

Regarding `C[C@@H]1Cc2ccccc2CN1`, the Selectivity in assay [1] amounted to 0.49. The Ki is 490 nM in assay [2] and 1000 nM in assay [3].

For the compound `ClC[C@H]1Cc2ccccc2CN1`, in assay [1], the Selectivity was found to be 0.66. Further, the Ki in assay [2] was determined as 2300 nM; in assay [3], 3500 nM.

As for `CCC1Cc2ccccc2CN1` (centres undefined), the Selectivity in assay [1] was 0.028.

Turning to `O=[N+]([O-])c1ccc2c(c1)CN[C@H](CF)C2`, the Selectivity in assay [1] worked out at 160. Besides, the Ki in assay [2] turned out to be 140000 nM; in assay [3], 880 nM.

In the case of `OC[C@H]1Cc2ccc(Br)cc2CN1`, the Selectivity in assay [1] came out at 3.2. The Ki is 1200 nM in assay [2] and 380 nM in assay [3].

For the compound `O=S(=O)(Nc1ccc(Cl)cc1)c1ccc2c(c1)CNC(CF)C2` (centres undefined), the Selectivity in assay [1] came out at 220.

Consider `O=[N+]([O-])c1ccc2c(c1)CNC(CF)C2` (centres undefined), for which the Selectivity in assay [1] is 140.

Take `CC1Cc2ccccc2CN1` (centres undefined): the Selectivity in assay [1] was found to be 0.36.

Turning to `N#Cc1ccc2c(c1)CNC(CF)C2` (centres undefined), the Selectivity in assay [1] is 420.

On to `FC[C@@H]1Cc2ccccc2CN1`, for which the Selectivity in assay [1] was 3.7. Besides, the Ki was 37000 nM in assay [2] and 9900 nM in assay [3].

Consider `N#Cc1ccc2c(c1)CN[C@H](CF)C2`, for which the Selectivity in assay [1] was 170. In addition, the Ki was 580000 nM in assay [2] and 3500 nM in assay [3].

In the case of `c1ccc2c(c1)CCNC2`, the Selectivity in assay [1] is 0.35.

As to `FCC1Cc2ccc(Br)cc2CN1` (centres undefined), the Selectivity in assay [1] came out at 10.

As to `OC[C@@H]1Cc2ccc(Br)cc2CN1`, the Selectivity in assay [1] stood at 2. For the same compound, the values for the Ki in assay [2] and in assay [3] were 970 nM and 480 nM, respectively.

In the case of `O=S(=O)(Nc1ccc(Cl)cc1)c1ccc2c(c1)CN[C@@H](CF)C2`, in assay [1], the Selectivity worked out at 350. The inhibition constant Ki in assay [2] turned out to be 97000 nM; in assay [3], 280 nM.

As for `O=S(=O)(Nc1ccc(Cl)cc1)c1ccc2c(c1)CN[C@H](CF)C2`, the Selectivity in assay [1] worked out at 53. In addition, the results for the inhibition constant Ki in assay [2] and in assay [3] were 101000 nM and 1900 nM, respectively.

With `FC[C@@H]1Cc2ccc(Br)cc2CN1`, in assay [1], the Selectivity turned out to be 36. The inhibitory constant (Ki) in assay [2] worked out at 17000 nM; in assay [3], 470 nM.

Turning to `FCC1Cc2ccccc2CN1` (centres undefined), the Selectivity in assay [1] came out at 2.5.

As to `OC[C@H]1Cc2ccccc2CN1`, the Selectivity in assay [1] is 7.9.

The term Ki denotes a dissociation constant, usually derived from enzyme kinetics or from competition with a known ligand.
